The record followed here is ChEMBL document CHEMBL3875208, “2-Oxoamides based on dipeptides as selective calcium-independent phospholipase A2 inhibitors” (Bioorg Med Chem, 2017).

For orientation: inhibition means the change of the read-out against control, counted positive when it falls.

The subject of test [1] is Phospholipase A2 group VI, Homo sapiens. Put plainly: Inhibition of human calcium-independent group-6A iPLA2 using Triton-X-100/PAPC/arachidonyl-1-14C PAPC substrate mixed micelles at 0.091 mole_fraction by modified dole assay relative to control.
The test system is the same in test [2]. Put plainly: Inhibition of human calcium-independent group-6A iPLA2 using Triton-X-100/PAPC/arachidonyl-1-14C PAPC substrate mixed micelles by modified dole assay.
In test [3] the target is T1, Cytosolic phospholipase A2 (Homo sapiens) (UniProt P47712).
T1 sequence (whole entry): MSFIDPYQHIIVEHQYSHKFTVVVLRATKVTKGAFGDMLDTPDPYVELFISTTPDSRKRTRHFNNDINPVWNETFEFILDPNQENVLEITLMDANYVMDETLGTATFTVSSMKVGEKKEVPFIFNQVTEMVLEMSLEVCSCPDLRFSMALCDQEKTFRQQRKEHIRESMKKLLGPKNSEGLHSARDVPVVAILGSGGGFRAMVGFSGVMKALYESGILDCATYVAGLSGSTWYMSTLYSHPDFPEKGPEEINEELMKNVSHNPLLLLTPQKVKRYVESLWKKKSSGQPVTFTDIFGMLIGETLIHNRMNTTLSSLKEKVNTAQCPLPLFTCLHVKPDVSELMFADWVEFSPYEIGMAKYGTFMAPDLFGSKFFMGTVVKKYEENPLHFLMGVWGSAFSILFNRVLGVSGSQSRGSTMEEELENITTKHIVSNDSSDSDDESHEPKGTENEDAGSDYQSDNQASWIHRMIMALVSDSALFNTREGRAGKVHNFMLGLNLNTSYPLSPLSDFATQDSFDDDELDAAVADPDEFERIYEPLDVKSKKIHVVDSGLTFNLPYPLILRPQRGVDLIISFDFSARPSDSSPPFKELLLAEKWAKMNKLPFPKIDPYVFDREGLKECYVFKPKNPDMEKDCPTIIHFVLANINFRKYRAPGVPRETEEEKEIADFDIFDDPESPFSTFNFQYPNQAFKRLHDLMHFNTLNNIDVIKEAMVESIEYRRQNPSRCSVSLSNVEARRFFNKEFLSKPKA
As to the kind of experiment: Inhibition of human group-4 cPLA2 using Triton-X-100/PAPC/arachidonyl-1-14C PAPC/PIP2 substrate mixed micelles at 0.091 mole_fraction by modified dole assay relative to control. The gist of the method:
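Buffer was 100 mM HEPES pH 7.5 with 90 μM CaCl2, 2 mM DTT and 0.1 mg/ml BSA. Activity was read by modified Dole assay with inhibitor at 0.091 mole fraction, added from a 5 mM DMSO stock, and expressed as percent inhibition.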

For test [4], the target named is T2, Phospholipase A2 group V (Homo sapiens) (UniProt P39877).
T2 sequence (whole entry): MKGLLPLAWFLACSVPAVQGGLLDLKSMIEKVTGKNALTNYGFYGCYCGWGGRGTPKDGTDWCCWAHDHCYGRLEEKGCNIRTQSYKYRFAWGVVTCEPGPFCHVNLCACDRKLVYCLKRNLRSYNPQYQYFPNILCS
As to the kind of experiment: Inhibition of human calcium-independent group-5 sPLA2 using Triton-X-100/PAPC/arachidonyl-1-14C PAPC substrate mixed micelles at 0.091 mole_fraction by modified dole assay relative to control. The settings on record: in the assay text read “group-5 sPLA2” for “calcium-independent group-5 sPLA2”. The gist of the method: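 Human GV sPLA2 activity was measured by modified Dole assay. Inhibitor was added from a 5 mM DMSO stock to give 0.091 mole fraction in substrate, and percent inhibition was recorded.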

Test [5] has as its target T2, Phospholipase A2 group V (Homo sapiens). As to the kind of experiment: Inhibition of human group-5 sPLA2 using Triton-X-100/PAPC/arachidonyl-1-14C PAPC substrate mixed micelles at 0.091 mole_fraction by modified dole assay relative to control.
Test [6] has as its system Phospholipase A2 group VI, Homo sapiens. As to the kind of experiment: Inhibition of human calcium-independent group-6A iPLA2 using substrate mixed micelles at 0.091 mole_fraction by modified dole assay relative to control.
The species entered for another test is Homo sapiens. Put plainly: Selectivity ratio of XI50 for human group-4 cPLA2 to XI50 for human calcium-independent group-6A iPLA2.

For `COc1ccc(CCCCC(=O)C(=O)N[C@@H](CC(C)C)C(=O)NCC(=O)OC(C)(C)C)cc1`, the inhibition in test [1] was more than 95%; in test [3], 51.6%; in test [4], 40.8%. For the same molecule, the XI50 (mole fraction) in test [2] was 0.024.

In the case of `COc1ccc(CCCCC(=O)C(=O)N[C@H](C(=O)NCC(=O)OC(C)(C)C)C(C)C)cc1`, the results for the inhibition in test [1], in test [3] and in test [4] were 85.7%, 35.4% and 47.1%, respectively.

Consider `CCCC[C@H](NC(=O)C(=O)CCCCc1ccccc1)C(=O)NCC(=O)OC(C)(C)C`, for which the inhibition in test [1] amounted to 91.1%; in test [3] it was 46.9%; in test [4] it was 43.4%.

In the case of `CCCC[C@H](NC(=O)C(=O)CCCCc1ccc(OC)cc1)C(=O)NCCC(=O)OC(C)(C)C`, the inhibition is 83.1% in test [1], 32.5% in test [5] and 37.8% in test [3].

In the case of `CCCC[C@H](NC(=O)C(=O)CCCCc1ccc2ccccc2c1)C(=O)NCC(=O)OC(C)(C)C`, the inhibition turned out to be 89.1% in test [1], 57.5% in test [3] and 44.8% in test [4].

For the molecule `CCCCC/C=C\C/C=C\C/C=C\C/C=C\CCCC(=O)C(F)(F)F`, the XI50 (mole fraction) in test [6] came out at 0.028.

For the molecule `CCCC[C@H](NC(=O)C(=O)CCCCc1ccc2ccccc2c1)C(=O)NCC(=O)O`, the inhibition in test [1] is less than 25%; in test [5], less than 25%; in test [3], 43.1%.

With `CCCC[C@H](NC(=O)C(=O)CCCCc1ccc(OC)cc1)C(=O)NCC(=O)OC(C)(C)C`, the inhibition in test [1] was more than 95%; in test [5] it was 45.3%; in test [3] it was 40.2%. For the same molecule, in test [2], the XI50 (mole fraction) was determined as 0.012.

`CC[C@H](C)[C@H](NC(=O)C(=O)CCCCc1ccc(OC)cc1)C(=O)NCC(=O)OC(C)(C)C`: the inhibition in test [1] was determined as 81.8%; in test [3] it was 57.3%; in test [4], 48.2%.

For the molecule `CCCC[C@H](NC(=O)C(=O)CCCCc1ccc(OC)cc1)C(=O)NCCCCC(=O)OC(C)(C)C`, the inhibition was 90.1% in test [1], 56.3% in test [5] and 64.5% in test [3].

Turning to `CCCC[C@H](NC(=O)C(=O)CCCCc1ccc(OC)cc1)C(=O)NCC(=O)NCC(=O)OC(C)(C)C`, the inhibition in test [1] was 66.5%; in test [5], less than 25%; in test [3], 27.1%.

Take `CCCC[C@@H](COCC(=O)OC(C)(C)C)NC(=O)C(=O)CCCCc1ccccc1`: the inhibition in test [1] stood at 76%; in test [5], 57.5%; in test [3], 82.3%.

On to `CCCC[C@@H](NC(=O)C(=O)CCCCc1ccc(OC)cc1)C(=O)NCC(=O)OC(C)(C)C`, for which the inhibition was more than 95% in test [1], 68% in test [3] and 39.3% in test [4]. Also, in test [2], the XI50 (mole fraction) turned out to be 0.04.

Consider `CCCC[C@H](NC(=O)C(=O)CCCCc1ccc(OC)cc1)C(N)=O`, for which the inhibition in test [1] amounted to 66.2%; in test [3], 29.3%; in test [4] it was 31.1%.

For `COc1ccc(CCCCC(=O)C(=O)N[C@@H](CC(C)C)C(=O)NCCCC(=O)OC(C)(C)C)cc1`, the inhibition in test [1] was 92.8%; in test [5], less than 25%; in test [3] it was 58%.

As to `CCCC[C@H](NC(=O)C(=O)CCCCc1ccc(OC)cc1)C(=O)NCCCC(=O)OCc1ccccc1`, the inhibition in test [1] is 78.3%; in test [3], 47.9%; in test [4] it was 27.7%.

On to `CCCC[C@H](NC(=O)C(=O)CCCCc1ccc(OC)cc1)C(=O)OC(C)(C)C`, for which the inhibition was found to be 60% in test [1], 85.7% in test [3] and 60.6% in test [4].

Consider `CCCC[C@H](NC(=O)C(=O)CCCCc1ccccc1)C(=O)NCC(=O)O`, for which the inhibition in test [1], in test [5] and in test [3] was less than 25% each time.

Turning to `CCCC[C@H](NC(=O)C(=O)CCCCc1ccc(OC)cc1)C(=O)NCC(=O)OCc1ccccc1`, the inhibition in test [1] is more than 95%; in test [5], less than 25%; in test [3] it was 52.3%. In addition, the XI50 (mole fraction) in test [2] is 0.026.

On to `CCCC[C@@H](COCC(=O)OCC)NC(=O)C(=O)CCCCc1ccc(OC)cc1`, for which, in test [1], the inhibition came out at 75.2%.

As to `CCCC[C@H](NC(=O)C(=O)CCCCc1ccc(OC)cc1)C(=O)N[C@H](C)C(=O)OC(C)(C)C`, the inhibition in test [1] is 87.1%; in test [3], 73.4%; in test [4], 49.9%.

For the molecule `CCCC[C@@H](COCC(=O)OC(C)(C)C)NC(=O)C(=O)CCCCc1ccc(OC)cc1`, the inhibition in test [1] is 93.6%.

`CCCC[C@H](NC(=O)C(=O)CCCCc1ccc(OC)cc1)C(=O)N[C@@H](C)C(=O)OC(C)(C)C`: the inhibition in test [1] worked out at 87.5%; in test [3], 57.4%; in test [4], 46.6%.

Turning to `CCCC[C@@H](COCC(=O)O)NC(=O)C(=O)CCCCc1ccc(OC)cc1`, the inhibition in test [1] was less than 25%.

Consider `CCCC[C@@H](COCC(=O)OC(C)(C)C)NC(=O)C(=O)CCCCc1ccc2ccccc2c1`, for which the inhibition in test [1] was found to be 88.4%; in test [3] it was 85.5%; in test [4] it was 63.9%.

With `CCCC[C@H](NC(=O)C(=O)CCCCc1ccc2ccccc2c1)C(=O)NCC(=O)OCC`, the inhibition in test [1] worked out at 77.1%; in test [5] it was 54.4%; in test [3], 70.5%.

Take `CCCC[C@H](NC(=O)C(=O)CCCCc1ccc(OC)cc1)C(=O)NCCCC(=O)OC(C)(C)C`: the results for the inhibition in test [1], in test [3] and in test [4] were more than 95%, 52.6% and 44.8%, respectively. Moreover, the XI50 (mole fraction) in test [2] is 0.007. Also, in the test filed under Homo sapiens, the Selectivity ratio was found to be 13.
